Assay results from PubChem BioAssay AID623993 (Broad Institute, 2012).
The source made the active and inactive calls.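 How the source made its calls: active means inhibitor whose fitted half-maximal dose is at most twice the top valid tested dose; inconclusive means flat curve with partial inhibition, or poor fit; inactive means signal rising, flat near zero, or weaker potency.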

Molecular target: PvdQ acyl-homoserine lactone acylase (Pseudomonas aeruginosa LESB58)
Experiment: inhibition of P. aeruginosa PvdQ enzyme – biochemical, 4-MU laurate fluorescence, dry powder, set 4, dose response (AID 623993)
Conditions: purified PvdQ, 4-MU laurate hydrolysis fluorescence; for activity change, negative = inhibition: at 19.5 µM (top of the series)
Procedure, shortened: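 Detection: Fluorescence, ex 303–367 nm, em 440–460 nm | Assay system: Purified Pseudomonas aeruginosa PvdQ acylase enzyme | Amount: PvdQ enzyme at 0.02 µM final | Incubation: 30 min enzyme–compound preincubation, then 60 min substrate reaction, room temperature | Reagent: 4-MU laurate substrate, 0.8 mM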

AC50 | activity change, negative = inhibition | Compound
– | inactive | Clc1ccc(C(c2cccc(Cl)n2)c2nn[nH]n2)cc1 (stereo not given)
530 nM | – | COCCC(C#N)c1ccc(F)cc1 (stereo not given)
– | inactive | COCCNC(C#N)c1ccc(Cl)cc1 (stereo not given)
3530 nM | – | CCCCC(c1ccc(Cl)cc1)c1nn[nH]n1 (stereo not given)
786 nM | – | N#CC(c1ccc(Cl)cc1)N1CCCC1 (stereo not given)
14500 nM | – | CN(C)CCCC(C#N)c1ccc(Cl)cc1 (stereo not given)
49.1 nM | – | N#CC(c1ccc(Cl)cc1)c1cccc(Cl)n1 (stereo not given)
7070 nM | – | COCCOCCC(C#N)c1ccc(Cl)cc1 (stereo not given)
412 nM | – | CCCCC(C#N)c1ccc(Cl)cc1 (stereo not given)

Continued, compound first:

Compound | AC50 | activity change, negative = inhibition
N#CC(c1cccc(C(F)(F)F)n1)c1ccc(Cl)cc1F (stereo not given) | < 3 nM | –
N#CC(c1ccc(C(F)(F)F)c(Cl)n1)c1ccccc1OC(F)(F)F (stereo not given) | 15200 nM | –
CCCCC(C#N)c1ccc(F)cc1 (stereo not given) | 412 nM | –
N#CC(c1ccc(Cl)cc1)c1ccccn1 (stereo not given) | 212 nM | –
N#CC1c2ccc(Cl)cc2CCc2cccnc21 (stereo not given) | 3510 nM | –
CCCCC(C#N)c1ccccn1 (stereo not given) | – | inactive
N#CC(c1ccc(F)cc1)c1cccc(C(F)(F)F)n1 (stereo not given) | < 3 nM | –
COCCC(C#N)c1ccc(Cl)cc1 (stereo not given) | 3470 nM | –
N#CC(c1ccc(F)cc1)c1cccc(Cl)n1 (stereo not given) | 108 nM | –
N#Cc1cccc(C(C#N)c2ccc(F)cc2)n1 (stereo not given) | 140 nM | –
N#CC(c1ccc(Cl)cc1)c1cccc(C(F)(F)F)n1 (stereo not given) | 23.6 nM | –
CCCCC(C#N)c1ccc(Cl)cn1 (stereo not given) | 1630 nM | –
N#CC(c1cccc(Cl)n1)c1ccc(Cl)cc1F (stereo not given) | 7.66 nM | –
N#CC(c1ccc(Cl)cc1)c1ncccc1Cl (stereo not given) | 3.01 nM | –
COCCOCCC(C#N)c1ccc(F)cc1 (stereo not given) | 177 nM | –
CN(C)CCCC(C#N)c1ccc(F)cc1 (stereo not given) | 273 nM | –
